In PubChem BioAssay AID504504 (Broad Institute, 2011):
Records with an inconclusive call do not appear. Calls of active or inactive are those of the source.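 Rule for the calls: active = growth-lowering compounds whose fitted AC50 is at most ten times their top valid dose; inconclusive = flat fit with 30 to 70% inhibition, or unreliable fit; inactive = the rest.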

Assays:
[1] = system: C. albicans CaCi-8 + fluconazole, Alamar Blue growth, 48 h; assay: antifungal activity against resistant Candida strain – CaCi-8, with fluconazole, powder samples, set 10, dose response (AID 504504)
Method in brief: (§1)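 Material: fluconazole-resistant C. albicans strain CaCi-8. Quantity: inoculum OD600 0.00015. Buffer or medium: defined RPMI 1640 medium with MOPS, glucose, uridine. Probe or stimulus: fluconazole 8 µg/mL. Incubation: 48 h exposure at 37 °C unshaken, dye 2 h RT. Measured by: Alamar Blue fluorescence, excitation 544 nm, emission 590 nm.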

[2] = as above; conditions: C. albicans CaCi-8 + fluconazole, Alamar Blue growth, 48 h; at 26 µM (top of the series)
Method in brief: as §1

Row | SMILES | AC50 [1] | activity change, negative = growth inhibition [2]
1 | COC(=O)Cn1nc(-c2cccc(F)c2)c2ccccc21 | 1840 nM | 
2 | CC1CCN(CCn2c3ccccc3c3nc4n(c(=O)c32)CCS4)CC1 |  | -17.5% (inactive)
3 | CC1(O)CN(C(=O)Cn2c3ccccc3c3nc4n(c(=O)c32)CCS4)C1 | > 26000 nM (inactive) | 
4 | O=C(O)Cn1c2ccccc2c2nc3n(c(=O)c21)CCS3 |  | -4.73% (inactive)
5 | O=C(Cn1c2ccccc2c2nc3n(c(=O)c21)CCS3)N1CCCC1 | 1970 nM | 
6 | COC(=O)Cn1nc(C2CCCCC2)c2ccccc21 | 3440 nM | 
7 | O=C(Cn1c2ccc(F)cc2c2nc3n(c(=O)c21)CCS3)N1CCC(F)(F)C1 |  | 32% (inactive)
8 | O=C(Cn1c2ccc(F)cc2c2nc3n(c(=O)c21)CCS3)N1CCCC1 |  | 15.4% (inactive)
9 | O=C(O)Cn1c2ccc(F)cc2c2nc3n(c(=O)c21)CCS3 |  | -8.94% (inactive)
10 | COC(=O)Cn1nc(-c2cccc(C)c2)c2ccccc21 | 702 nM | 
11 | O=C(Cn1c2ccccc2c2nc3n(c(=O)c21)CCS3)N1CCCCC1 | 2170 nM | 
12 | COC(=O)Cn1nc(-c2cccc(OC)c2)c2ccccc21 | 607 nM | 
13 | O=C(Cn1c2ccccc2c2nc3n(c(=O)c21)CCS3)N1CCC(F)(F)C1 | 6690 nM | 
14 | O=C(Cn1c2ccccc2c2nc3n(c(=O)c21)CCS3)N1CC=CC1 | 2020 nM | 
15 | O=C(Cn1c2ccc(F)cc2c2nc3n(c(=O)c21)CCS3)N1CC=CC1 |  | 65% (inactive)
16 | COC(=O)Cn1nc(C2CC2)c2ccccc21 |  | -23.8% (inactive)
17 | COC(=O)Cn1nc(C(C)(C)C)c2ccccc21 |  | -4.79% (inactive)
18 | COC(=O)Cn1c2ccc(F)cc2c2nc3n(c(=O)c21)CCS3 | 2990 nM | 
19 | CCc1nn(CC(=O)OC)c2ccccc12 |  | -7.82% (inactive)
20 | COC(=O)n1nc(-c2ccccc2)c2ccccc21 |  | 11.4% (inactive)
21 | COC(=O)Cn1nc(-c2cnco2)c2ccccc21 |  | -17.4% (inactive)
22 | O=C(Cn1c2ccc(F)cc2c2nc3n(c(=O)c21)CCS3)N1CCC(F)(F)CC1 |  | 60.6% (inactive)
23 | COC(=O)Cn1nc(-c2cscn2)c2ccccc21 | 18300 nM | 
24 | c1ccc(-c2nn(Cc3nnco3)c3ccccc23)cc1 | 21800 nM | 
